Source: ChEMBL document CHEMBL1131084, “3-Alkyl ethers of clocinnamox: delayed long-term mu-antagonists with variable mu efficacy” (J Med Chem, 1998)
The source made the active and inactive calls. The calls are words filed in the database; no cut-off is given here.

Experiments:
[1] = biological target: Delta-type opioid receptor (Rattus norvegicus, UniProt P33533); assay: In vitro binding affinity against Opioid receptor delta 1 (DPDPE) in rat brain homogenates.; type: tissue-based
Summary of the method: (§1)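 Crude membranes from brain minus cerebellum, homogenized in 50 mM Tris, pH 7.4. Radioligands [3H]DAMGO 2 nM (μ), [3H]DPDPE 1.8 nM (δ), [3H]U69,593 1.1 nM (κ). Nonspecific binding defined with 10 μM naloxone. Compounds from DMSO stock; final DMSO ≤0.1%.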

Mus musculus [2] = assay: Antagonism of morphine antinociceptive ED50 by the compound. Onset and Duration of morphine antagonist action in the mouse tail flick assay at a Pretreatment time of 72 hours.(sc administration); type: functional
Summary of the method: (§2)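 Mice, tail flick test. Ether given sc (vehicle: distilled water, 5% aqueous DMSO or 5% hydroxypropyl-β-cyclodextrin), then morphine; pretreatment intervals from the standard 30 min up to 72 h. Antagonism taken as the shift in morphine antinociceptive ED50.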

Mus musculus [3] = assay: Antagonist selectivity after a 24-h pretreatment period, in the mouse abdominal stretch assay using BW373U86 (10 mg/kg) as the agonist.; type: functional, Abdomen
Summary of the method: (§3)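 Mice, acetic acid abdominal stretch assay. Ether 32 mg/kg sc given 24 h beforehand (vehicle sterile water with 16% MeOH and 1% HCl). Agonist (morphine 3.2 mg/kg, BW373U86 10 mg/kg, or bremazocine) given sc 15 min before ip acetic acid. Read-out is % antagonism of the agonist effect.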

Mus musculus [4] = assay: Antagonism of morphine antinociceptive ED50 by the compound. Onset and Duration of morphine antagonist action in the mouse tail flick assay at a Pretreatment time of 2 hr. (30 mg/kg sc administration); type: functional; summary of the method: as §2
Mu-type opioid receptor = Mu-type opioid receptor (Rattus norvegicus, UniProt P33535); assay: In vitro binding affinity against Opioid receptor mu 1 (DAMGO) opioid receptor in rat brain homogenates.; type: tissue-based; summary of the method: as §1
Sequence of Mu-type opioid receptor (P33535 whole entry): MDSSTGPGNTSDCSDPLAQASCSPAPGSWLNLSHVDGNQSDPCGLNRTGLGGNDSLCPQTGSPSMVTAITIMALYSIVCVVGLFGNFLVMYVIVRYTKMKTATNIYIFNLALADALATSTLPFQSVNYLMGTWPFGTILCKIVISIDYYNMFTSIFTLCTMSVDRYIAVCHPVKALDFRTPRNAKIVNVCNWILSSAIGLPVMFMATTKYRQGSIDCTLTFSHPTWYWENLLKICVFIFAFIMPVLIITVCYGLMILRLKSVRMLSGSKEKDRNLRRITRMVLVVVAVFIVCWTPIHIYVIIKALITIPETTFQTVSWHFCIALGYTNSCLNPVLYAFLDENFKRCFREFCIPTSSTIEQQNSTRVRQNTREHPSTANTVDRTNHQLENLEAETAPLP

Mus musculus [5] = assay: Comparison of the antinociceptive agonist/antagonist profile of activity by Phenylquinone-abdominal stretch test.(sc administration); type: functional
Summary of the method: (§4)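 Mice, phenylquinone abdominal stretch, hot plate or tail flick tests. Compounds given sc in distilled water, 5% aqueous DMSO or 5% hydroxypropyl-β-cyclodextrin.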

Mus musculus [6] = assay: Comparison of the antinociceptive agonist/antagonist profile of activity by tail flick test (sc administration); inactive up to 30 mg/kg; type: functional, organism-based; parameters: dose 30 mg/kg; summary of the method: as §4
Mus musculus [7] = assay: Antagonist selectivity after a 24-h pretreatment period, in the mouse abdominal stretch assay using morphine (3.2 mg/kg) as the agonist.; type: functional, Abdomen; summary of the method: as §3
Mus musculus [8] = organism: Mus musculus; assay: Antagonist selectivity after a 24-h pretreatment period, in the mouse abdominal stretch assay using Bremazocine as the agonist.; type: functional, Abdomen; summary of the method: as §3
Mus musculus [9] = assay: Antagonism of morphine antinociceptive ED50 by the compound. Onset and Duration of morphine antagonist action in the mouse tail flick assay at a Pretreatment time of 24 hours.(sc administration); type: functional; summary of the method: as §2
[10] = biological target: Kappa-type opioid receptor (Rattus norvegicus, UniProt P34975); assay: In vitro binding affinity against Opioid receptor kappa 1 in rat brain homogenates.; type: tissue-based; summary of the method: as §1
Sequence of Kappa-type opioid receptor (P34975 whole entry): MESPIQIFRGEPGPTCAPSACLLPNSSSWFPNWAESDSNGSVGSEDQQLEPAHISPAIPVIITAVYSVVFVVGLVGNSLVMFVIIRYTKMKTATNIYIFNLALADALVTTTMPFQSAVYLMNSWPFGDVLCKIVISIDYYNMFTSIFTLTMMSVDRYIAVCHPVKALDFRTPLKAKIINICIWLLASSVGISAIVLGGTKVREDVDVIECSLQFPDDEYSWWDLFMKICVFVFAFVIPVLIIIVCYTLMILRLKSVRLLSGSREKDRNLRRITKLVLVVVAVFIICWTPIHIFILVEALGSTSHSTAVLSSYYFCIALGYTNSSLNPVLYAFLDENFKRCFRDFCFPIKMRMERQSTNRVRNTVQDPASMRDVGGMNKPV

Mus musculus [11] = assay: Antagonism of morphine antinociceptive ED50 by the compound. Onset and Duration of morphine antagonist action in the mouse tail flick assay at a Pretreatment time of 36 hours.(sc administration); type: functional; summary of the method: as §2
Mus musculus [12] = assay: Comparison of the antinociceptive agonist/antagonist profile of activity byhot plate test (sc administration); inactive up to 20 mg/kg.; type: functional, organism-based; parameters: dose 20 mg/kg; summary of the method: as §4
Mus musculus [13] = assay: Comparison of the antinociceptive agonist/antagonist profile of activity by Tail Flick vs morphine test (sc administration); inactive up to 30 mg/kg; type: functional, organism-based; parameters: dose 30 mg/kg
Mus musculus [14] = assay: Antagonism of morphine antinociceptive ED50 by the compound. Onset and Duration of morphine antagonist action in the mouse tail flick assay at a Pretreatment time of 6 hours.(sc administration); type: functional; summary of the method: as §2
Mus musculus [15] = assay: Comparison of the antinociceptive agonist/antagonist profile of activity by hot plate test.(sc administration)
Mus musculus [16] = organism: Mus musculus; assay: Antinociceptive potency determined by mouse tail withdrawal assay.; type: functional
Summary of the method: (§5)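 Mice, tail withdrawal test in 50 °C water. Ethers dissolved in sterile water containing 16% MeOH and 1% HCl and injected sc. ED50 in mg/kg and % MPE reported; means ± SEM from 6 animals.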

Mus musculus [17] = organism: Mus musculus; assay: Percent MPE was evaluated in mouse tail withdrawal assay; type: functional; summary of the method: as §5
Mus musculus [18] = assay: Comparison of the antinociceptive agonist/antagonist profile of activity by Tail Flick vs morphine test.(sc administration) inactive up to 30 mg/kg; type: functional, organism-based; parameters: dose 30 mg/kg
Mus musculus [19] = assay: Comparison of the antinociceptive agonist/antagonist profile of activity by hot plate test.(sc administration); inactive up to 20 mg/Kg; type: functional, organism-based; summary of the method: as §4
Mus musculus [20] = assay: Comparison of the antinociceptive agonist/antagonist profile of activity by Tail Flick vs morphine test.(sc administration); type: functional
Mus musculus [21] = assay: Percent MPE was evaluated in mouse tail withdrawal assay at 32 mg/kg; type: functional; summary of the method: as §5
Mus musculus [22] = assay: Comparison of the antinociceptive agonist/antagonist profile of activity by Tail Flick vs morphine test.(Inactive up to 30 mg/kg; sc administration); type: functional, organism-based; parameters: dose 30 mg/kg
Mus musculus [23] = assay: Effect of antagonist (Naltrindole, 10 mg/kg for a pretreatment time of 15 min)on the inhibition of acetic acid-induced abdominal stretches by the compound (10 mg/kg sc); type: functional, Abdomen
Summary of the method: (§6)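 Mice, acetic acid abdominal stretch assay (stretches induced by ip acetic acid). Ether 10 mg/kg sc, given after a selective antagonist: β-FNA 32 mg/kg at 24 h, naltrindole 10 mg/kg at 15 min, or nor-BNI 32 mg/kg at 24 h beforehand. Read-out is % antagonism.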

Mus musculus [24] = assay: Comparison of the antinociceptive agonist/antagonist profile of activity byhot plate test.(sc administration); type: functional; summary of the method: as §4
Mus musculus [25] = assay: Comparison of the antinociceptive agonist/antagonist profile of activity by tail flick test.(sc administration); type: functional; summary of the method: as §4
Mus musculus [26] = assay: Effect of antagonist (beta-FNA, 32 mg/kg for a pretreatment time of 24 h) on the inhibition of acetic acid-induced abdominal stretches by the compound (10 mg/kg sc); type: functional, Abdomen; summary of the method: as §6
Mus musculus [27] = assay: Effect of antagonist (Nor-BNI, 32 mg/kg for a pretreatment time of 24 h) on the inhibition of acetic acid-induced abdominal stretches by the compound (10 mg/kg sc); type: functional, Abdomen; summary of the method: as §6

Sequence of Delta-type opioid receptor (P33533 whole entry): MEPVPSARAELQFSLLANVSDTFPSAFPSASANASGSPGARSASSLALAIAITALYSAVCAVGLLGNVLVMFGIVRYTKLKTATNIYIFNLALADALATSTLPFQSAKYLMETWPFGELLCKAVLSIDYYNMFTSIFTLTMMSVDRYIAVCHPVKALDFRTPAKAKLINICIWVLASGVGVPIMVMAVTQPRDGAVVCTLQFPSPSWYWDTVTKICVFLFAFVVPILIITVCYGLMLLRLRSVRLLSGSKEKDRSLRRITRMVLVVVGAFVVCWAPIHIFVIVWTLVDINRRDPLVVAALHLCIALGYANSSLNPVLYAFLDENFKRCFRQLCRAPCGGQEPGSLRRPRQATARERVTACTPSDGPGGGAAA

Compound	Ki [1] [nM]	Ki (Mu-type opioid receptor) [nM]	ED50 (Mus musculus [5]) [mg/kg]	Ki [10] [nM]	ED50 (Mus musculus [16]) [mg/kg]	MPE (Mus musculus [17]) [%]	also measured
O=C(/C=C/c1ccc(Cl)cc1)N[C@@]12CCC(=O)[C@@H]3Oc4c(OCC5CC5)ccc5c4[C@@]31CCN(CC1CC1)[C@@H]2C5	56.5	7.6	6.7	131			AD50 (Mus musculus [2]): 11.39 mg/kg; Antagonism (Mus musculus [3]): 0%; Antagonism (Mus musculus [4]): 57%; ED50 (Mus musculus [6]): inactive; Antagonism (Mus musculus [7]): 100%; Antagonism (Mus musculus [8]): 19%; AD50 (Mus musculus [9]): 3.41 mg/kg; AD50 (Mus musculus [11]): 6.82 mg/kg; ED50 (Mus musculus [12]): inactive; ED50 (Mus musculus [13]): inactive; AD50 (Mus musculus [14]): 0.97 mg/kg
CC(C)Oc1ccc2c3c1O[C@H]1C(=O)CC[C@@]4(NC(=O)/C=C/c5ccc(Cl)cc5)[C@@H](C2)N(CC2CC2)CC[C@]314	96.4	59.8		14.9			
CN1CC[C@]23c4c5ccc(O)c4O[C@H]2[C@@H](O)C=C[C@H]3[C@H]1C5 [MORPHINE]					17.9	100	ED50 (Mus musculus [15]): 0.9 mg/kg; ED50 (Mus musculus [18]): inactive
COc1ccc2c3c1O[C@H]1C(=O)CC[C@@]4(NC(=O)/C=C/c5ccc(Cl)cc5)[C@@H](C2)N(CC2CC2)CC[C@]314			0.2				ED50 (Mus musculus [19]): inactive; ED50 (Mus musculus [6]): inactive; ED50 (Mus musculus [20]): 6 mg/kg
C=CCOc1ccc2c3c1O[C@H]1C(=O)CC[C@@]4(NC(=O)/C=C/c5ccc(Cl)cc5)[C@@H](C2)N(CC2CC2)CC[C@]314	65.4	8.9		17.9	11.1	100	
N#CCOc1ccc2c3c1O[C@H]1C(=O)CC[C@@]4(NC(=O)/C=C/c5ccc(Cl)cc5)[C@@H](C2)N(CC2CC2)CC[C@]314	89.5	12.4		18	20.8	78	
O=C(/C=C/c1ccc(Cl)cc1)N[C@@]12CCC(=O)[C@@H]3Oc4c(O)ccc5c4[C@@]31CCN(CC1CC1)[C@@H]2C5 [CLOCINNAMOX]	12.5	9		5.4			
COC(=O)COc1ccc2c3c1O[C@H]1C(=O)CC[C@@]4(NC(=O)/C=C/c5ccc(Cl)cc5)[C@@H](C2)N(CC2CC2)CC[C@]314	24.8	7.6		95.4			
CCCOc1ccc2c3c1O[C@H]1C(=O)CC[C@@]4(NC(=O)/C=C/c5ccc(Cl)cc5)[C@@H](C2)N(CC2CC2)CC[C@]314	82.6	24.6		19.1			MPE (Mus musculus [21]): 35%
C#CCOc1ccc2c3c1O[C@H]1C(=O)CC[C@@]4(NC(=O)/C=C/c5ccc(Cl)cc5)[C@@H](C2)N(CC2CC2)CC[C@]314	21.3	1.6	0.3	19.1	6.3	100	ED50 (Mus musculus [22]): inactive; Antagonism (Mus musculus [2]): 36%; Antagonism (Mus musculus [3]): 38%; Antagonism (Mus musculus [23]): 3.9%; ED50 (Mus musculus [24]): 0.3 mg/kg; Antagonism (Mus musculus [4]): 17%; Antagonism (Mus musculus [7]): 96%; ED50 (Mus musculus [25]): 1.2 mg/kg; Antagonism (Mus musculus [8]): 7%; Antagonism (Mus musculus [26]): 100%; AD50 (Mus musculus [9]): 4.06 mg/kg; AD50 (Mus musculus [11]): 3.02 mg/kg; Antagonism (Mus musculus [27]): 4.8%; AD50 (Mus musculus [14]): 14.11 mg/kg
